The values that follow come from ChEMBL document CHEMBL3992538, “Hybrids of thienopyrimidinones and thiouracils as anti-tubercular agents: SAR and docking studies” (Eur J Med Chem, 2017).

In brackets after ≈: the same amount, converted by molar mass. A value given as a limit tells only on which side of the number the result lay.

Data set [1] has as its system Mycobacterium tuberculosis. Put plainly: Antitubercular activity against dormant stage of Mycobacterium tuberculosis H37Ra ATCC 25177 infected in human THP1 cells after 12 days by nitrate reductase assay. The following applies: H37Ra ATCC 25177, 288 h. The class given is functional. The method, boiled down: (§1)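 Ex vivo test of H37Ra in THP-1 cells by nitrate reductase assay, absorbance read at 540 nm. Active stage incubated 8 days and dormant stage 12 days. H37Ra (ATCC 25177) grown in M. pheli medium to OD 1.0 and subcultured once from -70°C stock.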

In data set [2] the test system is Mycobacterium tuberculosis. Put plainly: Antitubercular activity against active stage of Mycobacterium tuberculosis H37Ra ATCC 25177 infected in human THP1 cells after 8 days by nitrate reductase assay. The conditions noted are these: H37Ra ATCC 25177, 192 h. It is filed as functional. The method in brief:
as §1

Data set [3] has as its system Mycobacterium tuberculosis. Put plainly: Antitubercular activity against dormant stage of Mycobacterium tuberculosis H37Ra ATCC 25177 after 12 days by XTT reduction menadione assay. The conditions noted are these: H37Ra ATCC 25177, 288 h. It is filed as functional. The method, boiled down:
(§2)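 M. tuberculosis H37Ra (ATCC 25177), grown to log phase (OD 1.0) in M. pheli medium from -70°C stock, subcultured once before inoculation. Incubation 8 days (active) or 12 days (dormant). XRMA read-out as absorbance at 470 nm.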
(Tetrazolium assays rely on reduction of a dye to a coloured formazan, in cell work by metabolically active cells.)

In data set [4] the test system is Mycobacterium tuberculosis. The data set can be described thus: Antitubercular activity against active stage of Mycobacterium tuberculosis H37Ra ATCC 25177 after 8 days by XTT reduction menadione assay. The conditions noted are these: H37Ra ATCC 25177, 192 h. It is filed as functional. The method in brief:
as §2

A short description of data set [5]: Cytotoxicity against human THP1 cells assessed as growth inhibition by MTT assay. The class given is cell-based. The following applies: THP-1 cells. The method in brief: (§3)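 MTT assay in duplicate on THP-1 leukaemia, A549 lung adenocarcinoma, PANC-1 pancreatic adenocarcinoma and HeLa cervical carcinoma cells, all obtained from ECCC.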
Data set [6] can be described thus: Cytotoxicity against human A549 cells assessed as growth inhibition by MTT assay. It is filed as cell-based. The method, boiled down:
as §3

Data set [7] is described as follows: Cytotoxicity against human PANC1 cells assessed as growth inhibition by MTT assay. It is filed as cell-based. The following applies: PANC-1 cells. The method, boiled down:
as §3

Data set [8] is described as follows: Cytotoxicity against human HeLa cells assessed as growth inhibition by MTT assay. It is filed as cell-based. The method, boiled down: as §3
Data set [9] in a line: Selectivity index, ratio of GI50 for human A549 cells to MIC for dormant stage of Mycobacterium tuberculosis H37Ra ATCC 25177 infected in human THP1 cells. The class given is toxicity, cell-based. The following applies: read-out: Selectivity Index. The method, boiled down:
(§4)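 Selectivity index is the cytotoxic GI50 against the named human cell line divided by the antimycobacterial value. Activity counted as specific when SI >10.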

Data set [10] is described as follows: Selectivity index, ratio of GI50 for human A549 cells to MIC for dormant stage of Mycobacterium tuberculosis H37Ra ATCC 25177. The class given is toxicity. The following applies: read-out: Selectivity Index. The method, boiled down: as §4
Data set [11] is described as follows: Selectivity index, ratio of GI50 for human PANC1 cells to MIC for dormant stage of Mycobacterium tuberculosis H37Ra ATCC 25177 infected in human THP1 cells. The class given is toxicity, cell-based. The following applies: PANC-1 cells, read-out: Selectivity Index. The method, boiled down: as §4
Data set [12] in a line: Selectivity index, ratio of GI50 for human PANC1 cells to MIC for dormant stage of Mycobacterium tuberculosis H37Ra ATCC 25177. The class given is toxicity. The following applies: PANC-1 cells, read-out: Selectivity Index. The method in brief: as §4
A short description of data set [13]: Selectivity index, ratio of GI50 for human HeLa cells to MIC for dormant stage of Mycobacterium tuberculosis H37Ra ATCC 25177 infected in human THP1 cells. The class given is toxicity, cell-based. The following applies: read-out: Selectivity Index. The method in brief:
as §4

The nature of data set [14]: Selectivity index, ratio of GI50 for human HeLa cells to MIC for dormant stage of Mycobacterium tuberculosis H37Ra ATCC 25177. The class given is toxicity, cell-based. The following applies: read-out: Selectivity Index. The method, boiled down:
as §4

Data set [15] is described as follows: Selectivity index, ratio of GI50 for human A549 cells to MIC for active stage of Mycobacterium tuberculosis H37Ra ATCC 25177 infected in human THP1 cells. The conditions noted are these: read-out: Selectivity Index. It is filed as toxicity, cell-based. The method, boiled down:
as §4

Data set [16] is described as follows: Selectivity index, ratio of GI50 for human A549 cells to MIC for active stage of Mycobacterium tuberculosis H37Ra ATCC 25177. The following applies: read-out: Selectivity Index. The class given is toxicity. The method, boiled down:
as §4

Data set [17] in a line: Selectivity index, ratio of GI50 for human PANC1 cells to MIC for active stage of Mycobacterium tuberculosis H37Ra ATCC 25177 infected in human THP1 cells. It is filed as toxicity, cell-based. The following applies: PANC-1 cells, read-out: Selectivity Index. The method in brief:
as §4

A short description of data set [18]: Selectivity index, ratio of GI50 for human PANC1 cells to MIC for active stage of Mycobacterium tuberculosis H37Ra ATCC 25177. The class given is toxicity. The following applies: PANC-1 cells, read-out: Selectivity Index. The method, boiled down: as §4
The nature of data set [19]: Selectivity index, ratio of GI50 for human HeLa cells to MIC for active stage of Mycobacterium tuberculosis H37Ra ATCC 25177 infected in human THP1 cells. The following applies: read-out: Selectivity Index. The class given is toxicity, cell-based. The method in brief:
as §4

A short description of data set [20]: Selectivity index, ratio of GI50 for human HeLa cells to MIC for active stage of Mycobacterium tuberculosis H37Ra ATCC 25177. The class given is toxicity, cell-based. The conditions noted are these: read-out: Selectivity Index. The method in brief: as §4

In the case of `COc1cc(-c2nc(SCCCn3cnc4sc5c(c4c3=O)CCCC5)[nH]c(=O)c2C#N)cc(OC)c1OC`, the MIC came to 26.1 µg/mL (≈ 46.1 µM) in data set [1], 28.8 µg/mL (≈ 50.9 µM) in [2], 23.4 µg/mL (≈ 41.4 µM) in data set [3] and 25.4 µg/mL (≈ 44.9 µM) in data set [4]. Further, the GI50 amounted to 97.6 µg/mL (≈ 173 µM) in data set [5], 91.4 µg/mL (≈ 162 µM) in [6], 52.8 µg/mL (≈ 93.3 µM) in data set [7] and 55.7 µg/mL (≈ 98.5 µM) in [8]. Also, the selectivity ratio in data set [9] worked out at 3; in [10] it was 4; in data set [11], 2; in [12] it was 2; in [13], 2; in [14] it was 2. The selectivity ratio was found to be 3 in data set [15]; 4 in data set [16]; 2 in data set [17]; 2 in data set [18]; 2 in data set [19]; 2 in data set [20].
Regarding `CCCCCc1cc2c(=O)n(CCCSc3nc(-c4cc(OC)c(OC)c(OC)c4)c(C#N)c(=O)[nH]3)cnc2s1`, the MIC in data set [1] was 9.8 µg/mL (≈ 16.8 µM); in [2] it was over 30 µg/mL; in data set [3] it was 12.3 µg/mL (≈ 21.1 µM); in data set [4], over 30 µg/mL. Further, the GI50 in data set [5] is over 100 µg/mL; in data set [6], over 100 µg/mL; in data set [7], 72.8 µg/mL (≈ 125 µM); in data set [8], 75.8 µg/mL (≈ 130 µM). The selectivity ratio is over 10 in data set [9]; over 8 in data set [10]; over 7 in data set [11]; over 6 in [12]; 8 in data set [13]; 6 in data set [14]. Moreover, the selectivity ratio in [15] was over 3; in [16], over 3; in data set [17], over 2; in data set [18], over 2; in data set [19], 3; in data set [20], 3.
In the case of `CCCCCCc1cc2c(=O)n(CCCSc3nc(-c4cc(OC)c(OC)c(OC)c4)c(C#N)c(=O)[nH]3)cnc2s1`, the MIC in data set [1] was 7.1 µg/mL (≈ 11.9 µM); in data set [2], over 30 µg/mL; in data set [3], 8.7 µg/mL (≈ 14.6 µM); in data set [4] it was over 30 µg/mL. For the same compound, the GI50 in [5] was found to be 54.3 µg/mL (≈ 91.1 µM); in [6], 90.2 µg/mL (≈ 151 µM); in [7] it was 28.1 µg/mL (≈ 47.2 µM); in data set [8], 67 µg/mL (≈ 112 µM). The selectivity ratio in data set [9] amounted to 13; in data set [10], 10; in [11], 4; in [12], 3; in [13], 9; in [14] it was 8. For the same compound, the selectivity ratio in data set [15] was under 3; in data set [16] it was 3; in data set [17], 1; in [18] it was 1; in data set [19], 2; in [20] it was 2.
Consider `CCCCCCCc1cc2c(=O)n(CCCSc3nc(-c4cc(OC)c(OC)c(OC)c4)c(C#N)c(=O)[nH]3)cnc2s1`, for which the MIC was 6.91 µg/mL (≈ 11.3 µM) in data set [1], over 30 µg/mL in data set [2], 7.6 µg/mL (≈ 12.5 µM) in data set [3] and over 30 µg/mL in [4]. Also, the GI50 in data set [5] is 68.2 µg/mL (≈ 112 µM); in [6] it was 90.5 µg/mL (≈ 148 µM); in [7] it was over 100 µg/mL; in [8] it was 76.1 µg/mL (≈ 125 µM). Further, the selectivity ratio in data set [9] was 13; in data set [10], 12; in data set [11], over 14; in data set [12], over 13; in data set [13], 11; in [14], 10. The selectivity ratio in data set [15] is under 3; in data set [16] it was 3; in data set [17] it was 3; in data set [18], 3; in data set [19] it was 3; in [20], 3.
As to `CCCc1cc2c(=O)n(CCCSc3nc(-c4cc(OC)c(OC)c(OC)c4)c(C#N)c(=O)[nH]3)cnc2s1`, the MIC in data set [1] was 11.9 µg/mL (≈ 21.5 µM); in [2] it was over 30 µg/mL; in [3], 19.1 µg/mL (≈ 34.5 µM); in [4], over 30 µg/mL. The GI50 was over 100 µg/mL in [5], over 100 µg/mL in data set [6], over 100 µg/mL in data set [7] and 52.5 µg/mL (≈ 94.8 µM) in data set [8]. In addition, the selectivity ratio is over 8 in data set [9]; over 5 in data set [10]; over 8 in data set [11]; over 5 in data set [12]; 4 in data set [13]; 3 in data set [14]. The selectivity ratio in [15] is over 3; in data set [16], over 3; in data set [17] it was over 3; in data set [18], over 3; in data set [19] it was 2; in data set [20], 2.

For orientation: MIC means the lowest concentration that inhibits growth of the organism. Read a high MIC as a less susceptible organism. In general, GI50 refers to the concentration at which growth is held to half of that of the control.
